The target in test [1] is mouse brain serine hydrolases (Homo sapiens, UniProt O75884). It is filed as biochemical.
The target of test [2] is T1, RBBP9 (Homo sapiens, UniProt O75884). Type of test: biochemical.
Test [3] deals with T2, GSTO1 (Homo sapiens, UniProt P78417).
T2 sequence (P78417 1-241): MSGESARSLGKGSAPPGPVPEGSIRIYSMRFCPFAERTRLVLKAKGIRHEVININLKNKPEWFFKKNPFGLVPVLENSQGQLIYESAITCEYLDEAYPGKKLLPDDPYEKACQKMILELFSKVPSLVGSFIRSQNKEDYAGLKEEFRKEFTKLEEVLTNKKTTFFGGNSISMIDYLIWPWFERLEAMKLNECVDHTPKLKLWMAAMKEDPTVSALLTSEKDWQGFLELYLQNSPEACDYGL
Type of test: biochemical.

Test [4] concerns the target T1, RBBP9. Put plainly: Reversibility of RBBP9 inhibition by gel filtration. Type of test: biochemical. Conditions: emetine 500 μM or compound 2 50 μM, 30 min, then Sephadex G-25M.
The target of test [5] is T1, RBBP9. Briefly: Gel-based competitive ABPP of RBBP9 with varying Pluronic F-127. Type of test: biochemical. The settings on record: compound 5 at 10 and 20 µM, emetine 20 µM; 400 nM RBBP9.
Test [6] has as its system endogenous GSTO1 and other SE-rhodamine targets. Type of test: biochemical, human.
In test [7] the target is T2, GSTO1. Briefly: Reversibility of GSTO1 inhibition by gel filtration. Type of test: biochemical. The settings on record: 6 and 9 at 280 μM, 7 and 8 at 28 μM, 30 min, then Sephadex G-25M. An outline of the steps: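 Recombinant GSTO1 (2 μM) was incubated 30 min with DMSO or test compound, then split. One portion was labeled directly with SE-rhodamine. The other was passed over a Sephadex G-25M gel-filtration column before SE-rhodamine labeling. Both were resolved by SDS-PAGE with in-gel fluorescence read-out.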

Read-outs that look alike come from different tables or passages of the source.

T1 sequence (O75884 whole entry): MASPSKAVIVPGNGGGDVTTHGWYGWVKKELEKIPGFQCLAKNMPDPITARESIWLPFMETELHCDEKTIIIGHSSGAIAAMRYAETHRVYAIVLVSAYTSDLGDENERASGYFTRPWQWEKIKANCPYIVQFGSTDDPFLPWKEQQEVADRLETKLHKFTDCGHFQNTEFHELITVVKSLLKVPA
Sequence of mouse brain serine hydrolases (O75884 whole entry): as above

As for `CC[C@H]1CN2CCc3cc(OC)c(OC)cc3[C@@H]2C[C@@H]1C[C@H]1NCCc2c1[nH]c1ccc(O)cc21` [1c, Tubulosine], the “inhibition of RBBP9 by emetine analogues (competitive ABPP)” value in test [1] was “inhibited RBBP9, albeit with reduced potency relative to emetine”.

Consider `CCC1=C(C[C@H]2NCCc3cc(OC)c(OC)cc32)C[C@H]2c3cc(OC)c(OC)cc3CCN2C1` [1b, Dehydroemetine], for which the “inhibition of RBBP9” value in test [2] was “failed to inhibit RBBP9”.

In the case of `CC[C@H]1CN2CCc3cc(OC)c(OC)cc3[C@@H]2C[C@@H]1C[C@H]1NCCc2cc(O)c(OC)cc21` [1a, Cephaeline], in test [1], the “inhibition of RBBP9 by emetine analogues (competitive ABPP)” value is “inhibited RBBP9, albeit with reduced potency relative to emetine”.

For `N[C@@H](CCC(=O)N[C@@H](CS)C(=O)NCC(=O)O)C(=O)O` [glutathione], in test [3], the “block of probe labeling of GSTO1 (FluoPol)” value is on record as “No labeling”.

Regarding `CC[C@H]1CN2CCc3cc(OC)c(OC)cc3[C@@H]2C[C@@H]1C[C@H]1NCCc2cc(OC)c(OC)cc21` [Compound 1, Emetine], the “reversibility of RBBP9 inhibition” value in test [4] was “reversible”. In addition, in test [5], the “effect of Pluronic F-127 on inhibitory activity” value is “did not diminish the inhibitory activity”. Besides, the “block of probe labeling of GSTO1 (FluoPol)” value in test [3] is recorded as “did not block probe labeling of GSTO1”. In addition, in test [6] (20 μM), the “effect on other SE-rhodamine targets in MDA-MB-231 proteome” value is given as “did not inhibit the labeling of GSTO1 or any of the other SE-rhodamine targets” and the “inhibition of GSTO1 in MDA-MB-231 proteome” value (“inhibition of GSTO1” below) is given as “did not inhibit the labeling of GSTO1”.

On to `COc1ccc2[nH]c([S+]([O-])Cc3ncc(C)c(OC)c3C)nc2c1` (stereo not drawn) [Compound 6, omeprazole], for which, in test [7], the “reversibility of GSTO1 inhibition” value is “reversible”. Also, the “inhibition of GSTO1” value in test [6] (1 μM) is on record as “lost”; in test [6] (20 μM) it was “considerably less potent”.

With `CO[C@H]1/C=C/O[C@@]2(C)Oc3c(C)c(O)c4c(O)c(c(/C=N/N5CCN(C)CC5)c(O)c4c3C2=O)NC(=O)/C(C)=C\C=C\[C@H](C)[C@H](O)[C@@H](C)[C@@H](O)[C@@H](C)[C@H](OC(C)=O)[C@@H]1C` [Compound 9, rifampicin], the “reversibility of GSTO1 inhibition” value in test [7] is listed as “reversible”. Also, the “inhibition of GSTO1” value in test [6] (1 μM) is reported as “lost”; in test [6] (20 μM), “considerably less potent”.

The record behind these values is paper PMC2709489 (Nature biotechnology, 2009).
